Results as given in PubChem BioAssay AID719 (SRMLSC, 2007).
About 940 (1.1%) of roughly 85,000 compounds were called active. The sample as a whole holds a higher share of actives than the screen did. A number with no mark means an inactive call.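 Rule for the calls: active = viability at or below 50% in the single dose screen; inactive = viability above 50%.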

Experiment: antiproliferative effect on LL 47 fibroblasts – human, LL 47 cells, CellTiter-Glo luminescence, primary screen (AID 719);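 note: compound exposure lasted 72 h before the ATP readout; 100% = median luminescence of untreated cell-only wells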
Conditions: LL 47 human lung fibroblast viability, ATP luminescence; at 10 µM; stronger effect = lower value
In short: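 Material: human LL 47 lung fibroblast cells; quantity: 1,150 cells/well; medium: IMEM plus 15% FBS; doses: 0.1% DMSO in all compound wells; timing: overnight attachment after seeding, then 72 h compound exposure at 37 °C; detection: CellTiter-Glo luminescence; measure: % viability of median cell-only signal; controls: cell-only wells, no compound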

| SMILES | viability |
| --- | --- |
| COC(=O)c1ccc(NC(=O)C23CC4CC(C2)CC(n2cnc(Cl)n2)(C4)C3)cc1 | 96.5% |
| O=C(NCCN1CCN(Cc2ccccc2)CC1)c1cc2c(=O)[nH]c3ccccc3c2s1 | 42.8% (active) |
| CC1=NN(/C(=N\c2nnc(C)s2)Nc2ccccc2)[C@H](c2ccc(C)cc2)S1 | 89.1% |
| COc1ccccc1N1CCN(C(=O)CN(Cc2ccc(Cl)cc2)S(C)(=O)=O)CC1 | 98.3% |
| Cc1ccc(/C=N/NC(=O)C2=NNC(c3ccccc3)(c3ccccc3)C2)c(O)c1 | 19.2% (active) |
| OC(CN=c1sc2ccccc2n1CC(O)COc1ccccc1)COc1ccccc1 (configuration not stated) | 86% |
| c1ccc(-n2nc3ccccc3n2)cc1 | 100% |
| COc1ccc(-c2nnco2)cc1OC | 103% |
| COC(=O)c1cc(OC)ccc1-c1ccc(OC)cc1 | 90.1% |
| Cc1cc(=O)oc2cc(OCC3CC(c4ccccc4Cl)=NO3)ccc12 (configuration not stated) | 47.8% (active) |
| O=C(Cn1c(-c2cscn2)nc2ccccc21)Nc1ccc(Cl)cc1 | 90.7% |
| COc1ccc(-c2nnc(SCc3cccnc3)o2)cc1 | 105% |
| Cc1nc2ccc(C(=O)O)cc2[nH]1 | 104% |
| c1ccc(-c2nc(NCc3ccco3)c3ccccc3n2)cc1 | 95.9% |
| CCCCN(CCCC)C(=O)CCS(=O)(=O)c1ccc2c(c1)n(C)c(=O)c(=O)n2C | 96.8% |
| CC1(C)CC(=O)C=C(N2CCCC2)C1 | 112% |
| CCn1nnnc1SCC(=O)c1ccc(C)cc1C | 99.4% |
| CC(=O)Oc1ccc(NC(=O)CCC2CCCCC2)c(C(=O)O)c1 | 93.2% |
| Cc1ccc(S(=O)(=O)NCCN2CCOCC2)cc1C | 108% |
| O=C(NCc1cccnc1)Nc1ccccc1F | 96.7% |
| Cc1nc(SCC(=O)Nc2cc(C)on2)c2c3c(sc2n1)CCCC3 | 94.8% |
| Cc1ccc(NC(=S)NC(NC(=O)Cc2cccc3ccccc23)C(Cl)(Cl)Cl)cc1 (configuration not stated) | 49.6% (active) |
| Cc1nc(SCC(=O)Nc2cc(C)on2)c2c(C)c(C)sc2n1 | 99.4% |
| CCOc1ccc(-n2c(N)c(C(=O)NCC3CCCO3)sc2=S)cc1 (configuration not stated) | 101% |
| C=C1c2cc(CC)ccc2NC(=O)N1c1ccc(C)cc1 | 102% |

| SMILES | viability |
| --- | --- |
| COc1ccc(N(CC(=O)NC2CCCCC2)C(=O)CNC(=O)c2ccco2)c(OC)c1 | 96.4% |
| Cc1ccc(CN(C(=O)c2sc3ccccc3c2Cl)C2CCS(=O)(=O)C2)cc1 (configuration not stated) | 89.4% |
| COc1ccc(Nc2oc(-c3ccccc3Cl)nc2C#N)cc1 | 23.1% (active) |
| Cn1c(=O)n(C)c2cc(C(=O)Nc3ccc4c(c3)OCO4)ccc21 | 48.5% (active) |
| CN(C)CCNC(CC(=O)Nc1ccc(Cl)c(Cl)c1)C(=O)O (configuration not stated) | 102% |
| O=C1Nc2ccccc2C12Nc1ccccc1S2 (configuration not stated) | 92.1% |
| CC1=CC(C)(C)Nc2ccc(OC(=O)C(Cc3ccccc3)N3C(=O)C4CCCCC4C3=O)cc21 (configuration not stated) | 94.3% |
| N=c1c2c3c(sc2nc2n1CCCCC2)CCCC3 | 102% |
| CN(C)c1ccnc2sc3c(=O)n(-c4ccc(Cl)cc4)cnc3c12 | 102% |
| COc1ccccc1Nc1nc(N)nc(CN(C)C2CCCCC2)n1 | 94.3% |
| CCOC(=O)c1sc(NC(=O)c2ccncc2)nc1C | 98.9% |
| COc1ccccc1NC1=NC2(CCCC2)N=C(N)N1 | 93% |
| CCOc1ccc2c(c1)C(c1ccc(C)cc1)=NNC(c1ccc(C)cc1)=N2 | 75.9% |
| O=C(CCS(=O)(=O)c1ccccc1)Nc1nc2c(s1)CCCC2 | 47.7% (active) |
| CCN(CC)C(=O)CSc1nnc(-c2cccc(OC)c2)o1 | 101% |
| CC1CN(S(=O)(=O)c2ccccc2)C(C)CN1S(=O)(=O)c1ccccc1 (configuration not stated) | 93.9% |
| CC1=CC(C)(C)Nc2ccc(OC(=O)CN3C(=O)C4CCCCC4C3=O)cc21 (configuration not stated) | 39.7% (active) |
| CN(C)S(=O)(=O)c1ccc(N2CCCC2)c(C(=O)NCc2ccccc2)c1 | 98.3% |
| CC(C)Cc1nc(N2CCOCC2)c(C#N)c2c1CCC2 | 90.7% |
| Cn1c(C(=O)NCCN2CCc3ccccc3C2)cc2c(=O)[nH]c3ccccc3c21 | 93.3% |
| Cc1ccoc1C(=O)Nc1cccc(Oc2ccccc2)c1 | 103% |
| COc1cccc2cc(C(=O)N3CCN(C(=O)c4ccccc4)CC3)c(=O)oc12 | 92.4% |
| O=C(NCc1ccccc1)C1CCCN(S(=O)(=O)c2cccs2)C1 (configuration not stated) | 94.6% |
| CC(=O)c1cccc(NC(=O)Nc2ccc(C)cc2)c1 | 109% |
| COC(=O)c1ccccc1Sc1c(/C=N/OCc2ccc(Cl)cc2)c(C(F)(F)F)nn1C | 92.7% |

| SMILES | viability |
| --- | --- |
| CCNC(=O)NC(=O)C(C)OC(=O)c1cc(S(=O)(=O)N2CCCCCC2)ccc1OC (configuration not stated) | 94.5% |
| COc1ccccc1-n1nnnc1S(=O)(=O)Cc1ccc(Cl)cc1 | 25% (active) |
| CCOc1ccc(NC(=O)C2CCCN(C(=O)Nc3ccccc3)C2)cc1 (configuration not stated) | 105% |
| CCNc1nc(NC(C)C)nc(OCCOC(=O)c2ccccc2)n1 | 108% |
| CC(C)c1nc2ccc(C(=O)O)cc2[nH]1 | 98.8% |
| Cc1cc(C(=O)OC(C)C(=O)Nc2cccc(S(=O)(=O)N3CCOCC3)c2)c(C)o1 (configuration not stated) | 30.6% (active) |
| O=C(CSc1nc2cccnc2n1Cc1ccccc1)N1CCc2ccccc21 | 104% |
| C/C(=N\NC(=O)c1ccc(C)cc1)C1C(=O)c2ccccc2C1=O | 103% |
| CCC(c1nnnn1C(C)(C)C)N(Cc1cc2cccc(C)c2n2nnnc12)C1CCCC1 (configuration not stated) | 95.7% |
| CCOC(=O)c1c(NC(=O)CCl)sc(C(=O)N(CC)CC)c1C | 28% (active) |
| O=C(CC(O)(C(F)(F)F)C(F)(F)F)Nc1ccc(Cl)c(Cl)c1 | 22.4% (active) |
| Cn1c(NC(=O)c2ccc3c(c2)OCO3)cc(=O)n(C)c1=O | 97% |
| O=C(Cc1cccc2ccccc12)Nc1ccc2oc(-c3ccccc3)nc2c1 | 99% |
| CC/C(O)=N\S(=O)(=O)c1ccc(N=NN(C)C)cc1 | 97.5% |
| COc1ccccc1N1CCN(Cc2nnnn2CCc2ccccc2)CC1 | 101% |
| COc1cccc2sc(Nc3nc(C)c(C(C)=O)s3)nc12 | 26.9% (active) |
| CC(C)CCNc1nc(N2CCCC2)c2c(c1C#N)CCN(C)C2 | 30.8% (active) |
| CCN1CCc2c(C#N)c(NCc3ccccc3)nc(NCCO)c2C1 | 86.2% |
| COc1ccc(C2CC(c3cccs3)=Nc3ccccc3S2)cc1OC (configuration not stated) | 93.6% |
| COc1ccc(C(=O)Nc2ccc3c(c2)OCO3)cc1OC | 100% |
| Cc1cc(C)cc(N(CC(=O)N2CC=C(c3ccccc3)CC2)S(=O)(=O)c2c(C)noc2C)c1 | 95.6% |
| Cc1cc(C)c2c(n1)nn1c(-n3ccnc3)cc(C)nc21 | 101% |
| COc1cccc(NC(=O)CN(C)S(=O)(=O)c2ccc(C)cc2)c1 | 93.1% |
| Cc1ccccc1N1CCN(CCCOc2ccc3c(C)cc(=O)oc3c2)CC1 | 94% |
| CCOC(=O)Nc1sc(C(=O)N(C)C)c(C)c1C(=O)OCC | 89.5% |

| SMILES | viability |
| --- | --- |
| O=C(Nc1ccccc1-c1nnn(CC(=O)N2CCCc3ccccc32)n1)c1cccc(Cl)c1 | 52.5% |
| CCOc1cc(N2CCOCC2)c(OCC)cc1NC(=O)COC(=O)[C@H](Cc1c[nH]c2ccccc12)NC(C)=O | 105% |
| Cc1ccccc1-n1c(C)cc(/C=C2\NC(=O)NC2=O)c1C | 77.2% |
| COC(=O)c1sc(NC(=O)c2ccc(OC)cc2OC)nc1C | 91.9% |
| N#CC1=C(N)Oc2c(sc3ccccc23)C1c1ccco1 (configuration not stated) | 20.2% (active) |
| N/C(=N\OC(=O)Nc1ccc(Cl)c(Cl)c1)c1ncc(C(F)(F)F)cc1Cl | 97.2% |
| Cc1ccc(NC(=O)CCN2CCc3ccccc3C2)cc1 | 94.5% |
| CC1=C/C(=N\OS(=O)(=O)c2ccccc2)C=CC1=O | 1.44% (active) |
| Cc1cc(C)c2c(n1)nn1c(N3CCOCC3)cc(C)nc21 | 82.4% |
| O=C(Cn1c(=O)sc2ccccc21)Nc1nc2c(s1)CCCC2 | 100% |
| CC(c1ccco1)N(C(=O)Nc1ccccc1)C1CCCCC1 (configuration not stated) | 97.3% |
| O=C(NCCSCc1ccccc1)c1ccc(Cl)c(S(=O)(=O)N2CCOCC2)c1 | 92.8% |
| Cc1cc(Cl)c(S(=O)(=O)N(C)C)cc1OCC(N)=O | 101% |
| Cc1cc(C)c2c(n1)nn1c(N3CCN(c4cccc(Cl)c4)CC3)cc(C)nc21 | 36.8% (active) |
| Cc1cc2c(c(=O)n1Cc1ccco1)C(c1ccccc1)C(C#N)=C(N)O2 (configuration not stated) | 107% |
| CN(Cc1ccccc1)C(=O)COc1ccccc1 | 104% |
| CCOC(=O)c1sc(C)c2c1NC(C)(c1cccc3ccccc13)NC2=O (configuration not stated) | 78.7% |
| Cc1ccc(OCC(=O)N/N=C\c2ccco2)c(C)c1 | 108% |
| O=C(C(NS(=O)(=O)c1cccc2nsnc12)c1ccccc1)N1CCN(c2ccccc2)CC1 (configuration not stated) | 94.9% |
| Cc1cc(NC(=O)CSc2nc(C(C)C)nc3sc4c(c23)CCC(C)C4)no1 (configuration not stated) | 10.9% (active) |
| COc1cccc(-c2nnc(NC(=O)c3ccc(S(=O)(=O)N(CC(C)C)CC(C)C)cc3)o2)c1 | 8.59% (active) |
| Cc1cc(SCC(=O)c2ccccc2)nc(SCC(=O)c2ccccc2)n1 | 102% |
